From ChEMBL document CHEMBL3758165, “In vitro interactions between anidulafungin and nonsteroidal anti-inflammatory drugs on biofilms of Candida spp” (2016)

Tests used:
Assay type in all cases: functional
[1] = tested on: Meyerozyma guilliermondii; assay: Antibiofilm activity against Candida guilliermondii a83 by two dimensional checkerboard dilution method in presence of ibuprofen
Procedure, shortened: (§1)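 Biofilms were grown on PVC disks from 2 ml of a 1·10^6 cfu/ml cell suspension. Adhesion ran 1.5 h at 37 °C with shaking at 100 rpm. Disks were PBS-washed, then matured 48 h at 37 °C in RPMI 1640 (MOPS, pH 7). Biofilms were washed again and given 24 h at 37 °C of anidulafungin/NSAID checkerboard combinations (NSAID final 0.1 µM–100 mM). Read-out was XTT-menadione (2 h, 37 °C, 490 nm). SMIC was defined as 50% reduction versus drug-free control, from which FICI was calculated. Triplicates were run on different days.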

Candida albicans [2] = assay: Antibiofilm activity against Candida albicans ATCC 10231 by two dimensional checkerboard dilution method in presence of ibuprofen
Procedure, shortened: (§2)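 Preformed 48 h disk biofilms (RPMI 1640, MOPS pH 7, 37 °C), PBS-washed, exposed 24 h at 37 °C on rocker to two-dimensional checkerboard of anidulafungin plus NSAID in RPMI; NSAID final 0.1 µM to 100 mM. XTT reduction at 490 nm; SMIC = combination giving 50% metabolic reduction versus drug-free control; FIC index calculated; triplicate on different days.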

Candida albicans [3] = assay: Antibiofilm activity against Candida albicans 17a18 assessed as fractional inhibitory concentration by two dimensional checkerboard dilution method in presence of diclofenac; procedure, shortened: as §2
Candida albicans [4] = assay: Antibiofilm activity against Candida albicans 17a18 by two dimensional checkerboard dilution method in presence of aspirin; procedure, shortened: as §2
[5] = tested on: Meyerozyma guilliermondii; assay: Antibiofilm activity against Candida guilliermondii ATCC 6260 assessed as fractional inhibitory concentration by two dimensional checkerboard dilution method in presence of diclofenac; procedure, shortened: as §2
Candida albicans [6] = assay: Antibiofilm activity against Candida albicans ATCC 24433 after 48 hrs by XTT reduction assay relative to control; set-up: scale not given: the % may be the effect or the level left
Procedure, shortened: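 Biofilms grown on autoclaved PVC disks: 1·10^6 cfu ml-1 cells, adhesion 1.5 h at 37 °C shaking 100 rpm, PBS wash, then 48 h at 37 °C in RPMI 1640 (MOPS, pH 7). Metabolic activity read by XTT–menadione reduction, 2 h at 37 °C, supernatant formazan at 490 nm, relative to drug-free control; triplicate on different days.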

Candida albicans [7] = assay: Antibiofilm activity against Candida albicans ATCC 24433 assessed as fractional inhibitory concentration by two dimensional checkerboard dilution method in presence of ibuprofen; procedure, shortened: as §2
[8] = tested on: Meyerozyma guilliermondii; assay: Antibiofilm activity against Candida guilliermondii a410 assessed as fractional inhibitory concentration by two dimensional checkerboard dilution method in presence of diclofenac; procedure, shortened: as §1
Candida albicans [9] = assay: Antibiofilm activity against Candida albicans 17a18 assessed as fractional inhibitory concentration by two dimensional checkerboard dilution method in presence of aspirin; procedure, shortened: as §2
Candida albicans [10] = assay: Antibiofilm activity against Candida albicans ATCC 90028 by two dimensional checkerboard dilution method in presence of ibuprofen; procedure, shortened: as §2
Candida albicans [11] = assay: Antibiofilm activity against Candida albicans ATCC 90028 by two dimensional checkerboard dilution method
Procedure, shortened: (§3)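 Biofilms grown on sterilized PVC disks: 1·10^6 cfu/ml Candida cells adhered for 1.5 h at 37 °C with shaking, washed with PBS, then matured 48 h at 37 °C in RPMI 1640 (MOPS, pH 7). Preformed biofilms were washed and exposed to drug, alone or in two-dimensional checkerboard combination, in RPMI 1640 for 24 h at 37 °C on a rocker.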

[12] = tested on: Meyerozyma guilliermondii; assay: Antibiofilm activity against Candida guilliermondii a83 assessed as fractional inhibitory concentration by two dimensional checkerboard dilution method in presence of ibuprofen; procedure, shortened: as §1
[13] = tested on: Meyerozyma guilliermondii; assay: Antibiofilm activity against Candida guilliermondii a410 assessed as fractional inhibitory concentration by two dimensional checkerboard dilution method in presence of aspirin; procedure, shortened: as §1
Nakaseomyces glabratus [14] = assay: Antibiofilm activity against Candida glabrata ATCC 15126 assessed as fractional inhibitory concentration by two dimensional checkerboard dilution method in presence of diclofenac; procedure, shortened: as §2
Candida albicans [15] = assay: Antibiofilm activity against Candida albicans ATCC 24433 assessed as fractional inhibitory concentration by two dimensional checkerboard dilution method in presence of aspirin; procedure, shortened: as §2
[16] = tested on: Meyerozyma guilliermondii; assay: Antibiofilm activity against Candida guilliermondii a83 assessed as fractional inhibitory concentration by two dimensional checkerboard dilution method in presence of diclofenac; procedure, shortened: as §1
Candida albicans [17] = assay: Antibiofilm activity against Candida albicans ATCC 10231 assessed as fractional inhibitory concentration by two dimensional checkerboard dilution method in presence of aspirin; procedure, shortened: as §2
[18] = tested on: Meyerozyma guilliermondii; assay: Potentiation of anidulafungin-induced antibiofilm activity against Candida guilliermondii a83 at 0.1 uM to 100 mM after 48 hrs by XTT reduction assay relative to control; set-up: scale not given: the % may be the effect or the level left; procedure, shortened: as §3
Candida albicans [19] = assay: Potentiation of anidulafungin-induced antibiofilm activity against Candida albicans 17a18 at 0.1 uM to 100 mM after 48 hrs by XTT reduction assay relative to control; set-up: scale not given: the % may be the effect or the level left; procedure, shortened: as §3
[20] = tested on: Meyerozyma guilliermondii; assay: Antibiofilm activity against Candida guilliermondii ATCC 6260 at 1 mM after 24 hrs by XTT reduction assay relative to control; set-up: scale not given: the % may be the effect or the level left; procedure, shortened: as §3
Nakaseomyces glabratus [21] = assay: Antibiofilm activity against Candida glabrata 18a10 at 0.1 uM to 100 mM after 48 hrs by XTT reduction assay relative to control; set-up: scale not given: the % may be the effect or the level left; procedure, shortened: as §3
Candida albicans [22] = assay: Potentiation of anidulafungin-induced antibiofilm activity against Candida albicans ATCC 90028 at 0.1 uM to 100 mM after 48 hrs by XTT reduction assay relative to control; set-up: scale not given: the % may be the effect or the level left; procedure, shortened: as §3
Candida albicans [23] = assay: Potentiation of anidulafungin-induced antibiofilm activity against Candida albicans ATCC 24433 assessed as anidulafungin-fractional inhibitory concentration index by two dimensional checkerboard dilution method
Procedure, shortened: (§4)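 Biofilms grown on PVC disks: 1·10^6 cfu/ml in RPMI 1640 (MOPS, pH 7), 1.5 h adhesion at 37 °C with shaking, PBS wash, 48 h maturation at 37 °C. Preformed biofilms exposed 24 h at 37 °C to anidulafungin/NSAID checkerboard combinations in RPMI. XTT-menadione reduction read at 490 nm. SMIC = 50% metabolic reduction versus drug-free control. Triplicate runs on different days; FIC index calculated.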

Candida albicans [24] = assay: Antibiofilm activity against Candida albicans ATCC 10231 at 0.1 uM to 100 mM after 48 hrs by XTT reduction assay relative to control; set-up: scale not given: the % may be the effect or the level left; procedure, shortened: as §3
Candida albicans [25] = assay: Antibiofilm activity against Candida albicans ATCC 90028 at 1 mM after 24 hrs by XTT reduction assay relative to control; set-up: scale not given: the % may be the effect or the level left; procedure, shortened: as §3
Nakaseomyces glabratus [26] = assay: Antibiofilm activity against Candida glabrata ATCC 15126 assessed as fractional inhibitory concentration by two dimensional checkerboard dilution method in presence of anidulafungin; procedure, shortened: as §4
[27] = tested on: Meyerozyma guilliermondii; assay: Antibiofilm activity against Candida guilliermondii ATCC 6260 assessed as fractional inhibitory concentration by two dimensional checkerboard dilution method in presence of anidulafungin; procedure, shortened: as §4
Candida albicans [28] = assay: Antibiofilm activity against Candida albicans ATCC 10231 assessed as fractional inhibitory concentration by two dimensional checkerboard dilution method in presence of anidulafungin; procedure, shortened: as §4
Candida albicans [29] = assay: Antibiofilm activity against Candida albicans ATCC 24433 at 0.1 uM to 100 mM after 48 hrs by XTT reduction assay relative to control; set-up: scale not given: the % may be the effect or the level left; procedure, shortened: as §3
[30] = tested on: Meyerozyma guilliermondii; assay: Antibiofilm activity against Candida guilliermondii a410 at 0.2 mM after 24 hrs by XTT reduction assay relative to control; set-up: scale not given: the % may be the effect or the level left; procedure, shortened: as §3

MIC (Candida albicans [11])	Compound	Activity [18] [%]	Activity (Candida albicans [19]) [%]	Activity (Nakaseomyces glabratus [21]) [%]	Activity (Candida albicans [22]) [%]	fractional inhibitory concentration index (FICI) (Candida albicans [23])	Activity (Candida albicans [24]) [%]	Activity (Candida albicans [25]) [%]	Ratio (Nakaseomyces glabratus [26])	Ratio [27]	Ratio (Candida albicans [28])	Activity (Candida albicans [29]) [%]	other results
1000 µM	CC(=O)Oc1ccccc1C(=O)O [ASPIRIN]	45.32	51.74	32.32	57.84	0.15	49.21	44.72	0.05	0.1	0.05	–	Activity [20]: 54.12%
100000 µM	O=C([O-])Cc1ccccc1Nc1c(Cl)cccc1Cl.[Na+] [DICLOFENAC SODIUM]	55.64	64.25	44.54	71.04	0.1	53.57	–	0.2	0.4	0.05	50.25	–
1000 µM	CC(C)Cc1ccc(C(C)C(=O)O)cc1 (configuration not stated) [IBUPROFEN]	52.11	64.22	53.44	61.43	0.3	–	25.62	0.2	0.1	0.05	22.45	Activity [30]: 53.24%

Compound	MIC (Candida albicans [11])	Activity [18] [%]	Activity (Candida albicans [19]) [%]	Activity (Nakaseomyces glabratus [21]) [%]	Activity (Candida albicans [22]) [%]	fractional inhibitory concentration index (FICI) (Candida albicans [23])	Activity (Candida albicans [24]) [%]	Activity (Candida albicans [25]) [%]	Ratio (Nakaseomyces glabratus [26])	Ratio [27]	Ratio (Candida albicans [28])	Activity (Candida albicans [29]) [%]	other results
CCCCCOc1ccc(-c2ccc(-c3ccc(C(=O)N[C@@H]4C[C@@H](O)[C@@H](O)NC(=O)[C@@H]5[C@@H](O)[C@@H](C)CN5C(=O)[C@H]([C@@H](C)O)NC(=O)[C@H]([C@H](O)[C@@H](O)c5ccc(O)cc5)NC(=O)[C@@H]5C[C@@H](O)CN5C(=O)[C@H]([C@H](C)O)NC4=O)cc3)cc2)cc1	2 µg/mL	–	–	–	–	–	–	–	–	–	–	–	MIC [1]: 0.1 µg/mL; MIC (Candida albicans [2]): 0.4 µg/mL; Ratio (Candida albicans [3]): 0.05; MIC (Candida albicans [4]): 0.1 µg/mL; Ratio [5]: 0.05; Activity (Candida albicans [6]): 25.06%; Ratio (Candida albicans [7]): 0.2; Ratio [8]: 0.05; Ratio (Candida albicans [9]): 0.05; MIC (Candida albicans [10]): 0.4 µg/mL; Ratio [12]: 0.05; Ratio [13]: 0.05; Ratio (Nakaseomyces glabratus [14]): 0.1; Ratio (Candida albicans [15]): 0.05; Ratio [16]: 0.1; Ratio (Candida albicans [17]): 0.05
